From ChEMBL document CHEMBL3352552, “Total synthesis and antibacterial testing of the A54556 cyclic acyldepsipeptides isolated from Streptomyces hawaiiensis” (J Nat Prod, 2014)
In brackets after ≈: the same amount, converted by molar mass. Activity calls are given as the source filed them. No cut-off for these calls is given here. Where a SMILES comes first, the peptide text is derived from it. Bridges are numbered along the chain shown (N, C = ends). [ ]: non-standard residue; d: D form. The star is where a group is joined. Octatrienoyl(2E,4E,6E) = C/C=C/C=C/C=C/C(=O)*; Hexadienoyl(2E,4E) = C/C=C/C=C/C(=O)*; Pro(4R-Me) = C[C@H]1CN[C@H](C(=O)O)C1; NMeA = CN[C@@H](C)C(=O)O; X1 = CCC/C=C/C=C/C(=O)*

Legend:
[1] = molecular target: ATP-dependent Clp protease proteolytic subunit (Escherichia coli (strain K12)) (UniProt P0A6G7); assay: Activation of Escherichia coli ClpP assessed as degradation of casein-FITC substrate at 5 uM fluorescence-based biochemical assay
Sequence of ATP-dependent Clp protease proteolytic subunit (Escherichia coli (strain K12)) (P0A6G7 whole entry): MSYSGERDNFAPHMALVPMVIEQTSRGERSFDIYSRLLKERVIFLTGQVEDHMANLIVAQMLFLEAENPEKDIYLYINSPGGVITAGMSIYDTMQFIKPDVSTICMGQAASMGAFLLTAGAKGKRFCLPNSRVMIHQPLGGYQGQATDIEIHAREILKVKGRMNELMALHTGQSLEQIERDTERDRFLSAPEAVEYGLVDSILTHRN

[2] = molecular target: ATP-dependent Clp protease proteolytic subunit (Escherichia coli (strain K12), UniProt P0A6G7); assay: Activation of Escherichia coli ClpP by ITC method
Sequence of ATP-dependent Clp protease proteolytic subunit (P0A6G7 whole entry): as above

Streptococcus pneumoniae = assay: Antibacterial activity against Streptococcus pneumoniae ATCC 49619 incubated for 16 to 18 hrs by broth microdilution method; format: functional
How it was run: (§1)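 Colonies pre-grown 16−18 h at 37 °C in moist 5% CO₂ (Staph. aureus on LB agar; the others on GC agar with 1% IsoVitaleX), then diluted in BHI + 1% IsoVitaleX. Inoculum set by OD (600 nm Staph. aureus and S. pneumoniae; 550 nm N. meningitidis) to give ∼5 × 10⁵ cfu/mL per well. Twofold dilutions run 128–0.0625 μg/mL final. DMSO-only and medium blanks were included, with three independent plates, incubated 16−18 h at 37 °C in 5% CO₂.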

Staphylococcus aureus = assay: Antibacterial activity against Staphylococcus aureus ATCC 29213 incubated for 16 to 18 hrs by broth microdilution method; format: functional; how it was run: as §1
Neisseria meningitidis = assay: Antibacterial activity against Neisseria meningitidis H44/76 incubated for 16 to 18 hrs by broth microdilution method; format: functional; how it was run: as §1

SMILES	Activity [1]	Kd [2] [nM]	MIC (Streptococcus pneumoniae) [µg/mL]	MIC (Staphylococcus aureus) [µg/mL]	MIC (Neisseria meningitidis) [µg/mL]
C/C=C/C=C/C=C/C(=O)N[C@@H](Cc1ccccc1)C(=O)N[C@H]1COC(=O)[C@@H]2CCCN2C(=O)[C@H](C)NC(=O)[C@H](C)N(C)C(=O)[C@@H]2CCCN2C1=O ({Octatrienoyl(2E,4E,6E)}-FSP[NMeA]AP; ester 2-C)	Active	700	0.5 (≈ 0.709 µM)	16 (≈ 22.7 µM)	0.5 (≈ 0.709 µM)
CCC/C=C/C=C/C(=O)N[C@@H](Cc1ccccc1)C(=O)N[C@H]1COC(=O)[C@@H]2C[C@@H](C)CN2C(=O)[C@H](C)NC(=O)[C@H](C)N(C)C(=O)[C@@H]2CCCN2C1=O (X1-FSP[NMeA]A[Pro(4R-Me)]; ester 2-C)	Active	–	< 0.0625	0.5 (≈ 0.694 µM)	< 0.0625
CN[C@H](CC(C)C)C(=O)N[C@H]1C(=O)N[C@@H](CC(N)=O)C(=O)N[C@H]2C(=O)N[C@H]3C(=O)N[C@H](C(=O)N[C@H](C(=O)O)c4cc(O)cc(O)c4-c4cc3ccc4O)[C@H](O)c3ccc(c(Cl)c3)Oc3cc2cc(c3O[C@@H]2O[C@H](CO)[C@@H](O)[C@H](O)[C@H]2O[C@H]2C[C@](C)(N)[C@H](O)[C@H](C)O2)Oc2ccc(cc2Cl)[C@H]1O [VANCOMYCIN]	–	–	2 (≈ 1.38 µM)	–	–
C[C@@H]1C[C@H]2C(=O)OC[C@H](NC(=O)[C@H](Cc3ccccc3)NC(=O)/C=C/C=C/CO)C(=O)N3CCC[C@H]3C(=O)N(C)[C@@H](C)C(=O)N[C@@H](C)C(=O)N2C1 (stereo in doubt)	inactive	–	0.25 (≈ 0.353 µM)	128 (≈ 181 µM)	64 (≈ 90.3 µM)
C/C=C/C=C/C(=O)N[C@@H](Cc1ccccc1)C(=O)N[C@H]1COC(=O)[C@@H]2CCCN2C(=O)[C@H](C)NC(=O)[C@H](C)N(C)C(=O)[C@@H]2CCCN2C1=O ({Hexadienoyl(2E,4E)}-FSP[NMeA]AP; ester 2-C)	inactive	–	0.25 (≈ 0.368 µM)	16 (≈ 23.6 µM)	4 (≈ 5.89 µM)
NC[C@@H]1O[C@@H](O[C@H]2[C@H](O)[C@@H](O[C@H]3O[C@H](CO)[C@@H](O)[C@H](N)[C@H]3O)[C@H](N)C[C@@H]2N)[C@@H](O)[C@H](O)[C@H]1O [KANAMYCIN A]	–	–	–	–	64 (≈ 132 µM)
C/C=C/C=C/C(=O)N[C@@H](Cc1ccccc1)C(=O)N[C@H]1COC(=O)[C@@H]2C[C@@H](C)CN2C(=O)[C@H](C)NC(=O)[C@H](C)N(C)C(=O)[C@@H]2CCCN2C1=O ({Hexadienoyl(2E,4E)}-FSP[NMeA]A[Pro(4R-Me)]; ester 2-C)	inactive	–	0.125 (≈ 0.18 µM)	4 (≈ 5.77 µM)	2 (≈ 2.89 µM)
C/C=C/C=C/C=C/C(=O)N[C@@H](Cc1ccccc1)C(=O)N[C@H]1COC(=O)[C@@H]2C[C@@H](C)CN2C(=O)[C@H](C)NC(=O)[C@H](C)N(C)C(=O)[C@@H]2CCCN2C1=O ({Octatrienoyl(2E,4E,6E)}-FSP[NMeA]A[Pro(4R-Me)]; ester 2-C)	Active	300	< 0.0625	4 (≈ 5.56 µM)	0.125 (≈ 0.174 µM)
